Screens from PubChem BioAssay.
This is a sample that favours compounds with a hit; in the whole collection about 1.6% have one here.
PKA-R2B activ: activators of PKA-R2B holoenzyme, primary screen, biochemical, fluorescence polarization, Cy5-IP20, human. cAMP-dependent protein kinase catalytic subunit beta (Homo sapiens) + cAMP-dependent …. PKA-R2B holoenzyme dissociation; R2B truncated from residue 108, S112A mutant; 0% DMSO only, 100% 113 µM cGMP. activation, % at 11.4 µM. hit rate 0.079% among 340,000. AID 504700, 2011;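 active = activation above a cutoff set at the mean over all compounds plus 3 SD, cut at about 18% in these data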;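 also: higher means more holoenzyme dissociation and a rise in polarization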
PKA-R1A act: activators of PKA-R1A holoenzyme, primary screen, biochemical, fluorescence polarization, Cy5-IP20, bovine R1A, mouse PKAc; cAMP-dependent protein kinase type I-alpha regulatory subunit (Bos taurus) + …; PKA-R1A dissociation; scaled: DMSO 0%, 113 µM cGMP 100%; activation, % at 11.4 µM; hit rate 0.083% among 340,000;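 active = percent activation above the mean of all tested compounds plus 3 SD, cut at about 19% in these data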;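 also: higher means more PKAc released from R1A so a rise in polarization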
PG9 Ab binder: binders of HIV-1 gp120 antibody PG9, primary screen, biochemical, TR-FRET. TR-FRET gp120-PG9 antibody binding. inhibition, % at 6.7 µM. hit rate 0.43% among 360,000. AID 624416, 2012; in the data active = inhibition above about 8.5%
Rev-erbA mod: modulators of Rev-erb alpha DNA binding, primary screen, biochemical, FITC-DNA, fluorescence polarization, uHTS; Nuclear receptor subfamily 1 group D member 1 (Homo sapiens), P20393; AID 1259318, 2017; hit rate 0.79% among 370,000; activity, % at 10 µM; Rev-erbα–FITC-DNA binding, 90 min;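 active = activity above about 14%, limit read from the data; passing the limit was not always enough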;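 also: 0% = DMSO wells with 35 nM protein and 100% = DMSO wells with 750 nM protein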
NR2E3 ag-1: NR2E3 agonists in two-hybrid cells, primary screen, cell-based, luminescence, CHO-S, Gal4-NCOR/VP16-NR2E3; Photoreceptor-specific nuclear receptor (Homo sapiens), Q9Y5X4; luciferase; inhibition of corepressor binding, % at 3.98 µM; hit rate 0.35% among 360,000;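 active = inhibition above the mean of all tested compounds plus 3 SD, cut at about 70% in these data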;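 also: 0% = DMSO with NR2E3 transfected cells and 100% = cells lacking NR2E3 construct; higher means lower luciferase signal from less NR2E3 corepressor binding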
Target sequence (Q9Y5X4 whole entry, looked up, the tested form may be a part): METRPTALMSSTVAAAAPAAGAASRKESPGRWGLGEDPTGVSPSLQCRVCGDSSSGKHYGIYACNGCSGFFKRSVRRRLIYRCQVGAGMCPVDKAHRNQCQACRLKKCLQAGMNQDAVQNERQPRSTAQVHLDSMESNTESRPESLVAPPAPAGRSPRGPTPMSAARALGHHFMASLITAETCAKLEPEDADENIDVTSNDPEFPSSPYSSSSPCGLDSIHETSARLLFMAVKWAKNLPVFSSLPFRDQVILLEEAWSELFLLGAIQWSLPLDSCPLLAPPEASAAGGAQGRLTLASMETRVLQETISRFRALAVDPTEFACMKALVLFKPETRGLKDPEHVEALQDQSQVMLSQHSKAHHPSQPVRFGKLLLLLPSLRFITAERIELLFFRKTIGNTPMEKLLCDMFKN
NR2E3 ag-2: inhibitors of NR2E3-RetCOR corepressor binding, primary screen, NR2E3 agonist project, biochemical, TR-FRET, GST-NR2E3, biotin-RetCOR. inhibition of corepressor binding, % at 4.78 µM. Photoreceptor-specific nuclear receptor (Homo sapiens), Q9Y5X4. 1536-well. hit rate 0.12% among 320,000;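 active = percent inhibition above the cutoff of mean plus 3 SD of all tested compounds, set per screening campaign, cut at about 20% in these data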;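 also: 0% = DMSO wells and 100% = biotin wells as full block of FRET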
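Material: NR2E3–RetCOR corepressor complex / Incubation: Compound–protein incubation for 5 h at 4 °C / Dosing: compound at 4.8 µM, single dose / Detection: time-resolved FRET / Benchmarks: high control biotin, low control 0.6% DMSO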
PG9 binder conf: binders of anti-gp120 antibody PG9, confirmation, biochemical, TR-FRET; shares compounds with PG9 Ab binder; TR-FRET PG9 antibody binding; inhibition, % at 6.7 µM; hit rate 90% among 1,500; AID 651571, 2012; in the data active = inhibition above about 9%
PGV04 counter: binders of control antibody PGV04, counter-screen for PG9 antibody binder project, biochemical, TR-FRET, distinct HIV envelope site; inhibition, % at 6.7 µM; AID 651604, 2012; shares compounds with PG9 Ab binder; hit rate 95% among 1,500; TR-FRET PGV04 antibody-gp120 binding; in the data active = inhibition above about 9.5%
PG9 bind DR: small-molecule binders of antibody PG9, dose response, biochemical, TR-FRET, HIV-1 gp120 antibody; TR-FRET PG9 antibody-gp120 binding inhibition; shares compounds with PG9 Ab binder; IC50, µM; 95 tested, under 10 active; in the data active = IC50 below about 10 µM
PGV04 DR counter: binders of control antibody PGV04, dose response, counter-screen for PG9 antibody binder project, biochemical, TR-FRET, distinct HIV envelope site; shares compounds with PG9 Ab binder; TR-FRET binding to control antibody PGV04; IC50, µM; hit rate 20% among 95
PG126 binding DR: binders of control antibody PG126, dose response, counter-screen for PG9 antibody binder project, biochemical, TR-FRET, distinct HIV envelope site | shares compounds with PG9 Ab binder | TR-FRET binding to antibody PG126, counterscreen | IC50, µM | hit rate 20% among 95 | AID 651939, 2012
* hit, by the source's call; · = no result given. Rule as the data show it, unless noted: active = IC50 below about 9 µM; inactive = the rest.

SMILES | PKA-R2B activ | PKA-R1A act | PG9 Ab binder | Rev-erbA mod | NR2E3 ag-1 | NR2E3 ag-2 | PG9 binder conf | PGV04 counter | others
CN(c1ccc(F)cc1)S(=O)(=O)c1ccc2[nH]cc(C(=O)O)c(=O)c2c1 | 0 | 0 | 9.6* | -5 | -33 | 1 | 16* | 19*
CCOc1cc(CNC(=O)CCCn2c(=O)c3cccn3c3cccnc32)cc(OCC)c1OCC | -6 | -13 | 1 | -4 | -10 | 0 | · | ·
O=S(=O)(CC1NCc2ccccc21)NCc1ccc(F)cc1 (configuration not stated) | · | · | · | 4 | · | · | · | ·
COc1ccc(/C=C/C(=O)Oc2cccc(/C=N/NC(=O)COc3c(C)cccc3C)c2)cc1 | 2 | 7 | 9.5* | 6 | -85 | -1 | 11* | 16*
O=C(CNC(=O)c1sc2ccccc2c1Cl)NCc1ccc(F)cc1 | -17 | -3 | 12* | 10 | 22 | 3 | 8 | 21*
Cc1cc(C)nc(N2CCC(C(=O)N(C)CCc3ccccc3)CC2)n1 | · | · | · | -6 | · | · | · | ·
COC(=O)C[C@H]1CC[C@H]2[C@H](COc3ccc(NS(=O)(=O)c4cccc(OC)c4)cc3C(=O)N2C)O1 | · | · | · | 3 | · | · | · | ·
COc1c(Cl)c(=O)oc2ccc(Cl)cc12 | 3 | 3 | -2 | 1 | -3 | · | · | ·
O=C(NCc1ccco1)O[C@@H]1CC[C@@]23CCCN2C(=O)CCC[C@H]3C1 | · | · | · | 4 | · | · | · | ·
Cc1ccc2cc(C#N)c(NCc3ccccc3)nc2c1 | -8 | -7 | 35* | 0 | -25 | 12 | 30* | 55*
CCN(c1ccc(C(=O)CN2C(=O)NC3(CCOc4ccccc43)C2=O)cc1)S(C)(=O)=O (configuration not stated) | -3 | -6 | 9.8* | -7 | -3 | 2 | 34* | 32* | PG9 bind DR=>67;PGV04 DR counter=>67;PG126 binding DR=>67
C/C(=N\NC(=O)C1COc2ccccc2O1)c1ccc(Cl)s1 (configuration not stated) | -12 | -6 | 24* | -2 | 11 | -2 | 6 | 8
CN(CCOC(=O)c1cc2ccccc2o1)C1CN(Cc2cn(Cc3cccc(F)c3)nn2)S(=O)(=O)C1 (configuration not stated) | · | · | · | -4 | · | · | · | ·
Cn1c(NC(=O)c2ccccc2)nc(Cc2ccccc2)c1-c1ccccc1 | · | · | · | -10 | · | · | · | ·
Cc1ccccc1CN1CCCCC(NC(=O)Nc2ccccc2)C1=O (configuration not stated) | · | · | · | -1 | · | · | · | ·
COC(=O)c1cc(NC(=O)c2ccc(-c3ccccc3)cc2)ccc1Cl | -7 | -16 | 10* | 17 | -25 | 2 | 13* | 22*
O=S(=O)(c1ccccc1)N1CCN(Cc2ccccc2)CC1 | -5 | -11 | 0 | -3 | -11 | 2 | · | ·
N#Cc1c(N)c(C#N)c(-c2ccc3c(c2)OCO3)c2c1CCCC2 | -5 | -16 | 11* | 13 | 9 | 2 | 10* | 23*
CCn1c(SCc2nc(-c3ccccc3)no2)nnc1-c1ccco1 | 9 | 1 | 15* | 2 | -12 | -1 | 49* | 61*
CCN(CC)C(=O)CSc1nc(-c2cccs2)cc(-c2cccs2)c1C#N | 0 | 4 | 1 | 7 | -11 | 5 | · | ·
CC(C)CNc1cccc2c1S(=O)(=O)N(Cc1cn(Cc3ccc(C(F)(F)F)cc3)nn1)Cc1ccccc1O2 | · | · | · | 3 | · | · | · | ·
Cc1nn(-c2ccccc2)c2sc(C(=O)NNC(=O)COc3cccc4ccccc34)cc12 | -5 | 5 | 10* | 9 | -22 | 5 | 11* | 20*
COc1ccc(-c2oc3ccc(N4CCOCC4)cc3c2/C=C/c2ccc(OC)c(OC)c2)cc1 | 8 | 11 | 10* | 0 | -52 | 6 | 15* | 28*
COc1ccc(-n2ncc3c(N4CCC(C)CC4)ncnc32)cc1 | 5 | -6 | 1 | -4 | -86 | 0 | · | ·
O=c1c2ccccc2sc2ccccc12 | -6 | -6 | -1 | 8 | -29 | · | · | ·
SMILES | PKA-R2B activ | PKA-R1A act | PG9 Ab binder | Rev-erbA mod | NR2E3 ag-1 | NR2E3 ag-2 | PG9 binder conf | PGV04 counter | others
CCCCC1=CC2=C(c3ccco3)C(=O)C(C)(OC(=O)c3ccc(OC)cc3)C(=O)C2=CN1C(CO)CO (configuration not stated) | -1 | 1 | 13* | -9 | 5 | 7 | 14* | 17*
COc1ccccc1NC(=O)OC1CCC12CCCCC2 (configuration not stated) | · | · | · | -6 | · | · | · | ·
O=C(Nc1cccnc1)c1cc(-c2ccc(Cl)c(Cl)c2)on1 | 4 | -9 | -1 | 3 | -41 | 1 | · | ·
O=S(=O)(NCc1cn2ccsc2n1)c1cccs1 | 1 | -2 | 0 | -2 | -6 | 0 | · | ·
COc1ccc(-c2cccc3[nH]c4c(c23)CCN2C(=O)[C@H]3[C@H](C)ON(C)[C@H]3C[C@@H]42)cc1 | · | · | -1 | 0 | · | · | · | ·
COc1ccc(NC(=O)c2nnn(CC(=O)Nc3ccc4c(c3)OCO4)c2N)cc1OC | -2 | 1 | 0 | 3 | 3 | 1 | · | ·
